IMP-1 inhibitor = IMP-1 metallo-beta-lactamase inhibitors, primary screen, biochemical, epi-absorbance readout, Pseudomonas aeruginosa enzyme; purified IMP-1, nitrocefin hydrolysis, epi-absorbance fluorescence; inhibition, % at 5.6 µM; 290,000 compounds, 0.45% hits; AID 1556, 2009;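 active means inhibition above the mean plus 3 SD of all compounds in the same screening run, cut at about 4.5% in these data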;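 further: 0% = IMP-1 with DMSO and 100% = DMSO wells lacking enzyme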
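assay system = purified recombinant IMP-1 metallo-beta-lactamase enzyme | schedule = 15 min preincubation plus 25 min reaction at 25 °C | signal = Epi-absorbance fluorescence, 480 nm excitation, 530 nm emission | read-out basis = percent inhibition from optical density relative to buffer-blank wells | controls = IMP-1 with DMSO as 0%, enzyme-free DMSO as 100%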
PAFAH1B3 FP inh = PAFAH1B3 enzyme inhibitors, primary screen, biochemical, fluorescence polarization, human | inhibition, % at 3.39 µM | AID 492972, 2010 | recombinant PAFAH1B3, FP-rhodamine probe | 340,000 compounds, 0.28% hits;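 active means inhibition above the screen-wide average of all tested compounds plus 3 SD, cut at about 25% in these data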;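 further: 0% = enzyme with DMSO only and 100% = wells lacking PAFAH1B3 protein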
VIM-2 inh = VIM-2 metallo-beta-lactamase inhibitors, primary screen, biochemical, epi-absorbance readout, Pseudomonas aeruginosa enzyme; inhibition, % at 5.6 µM; purified VIM-2, nitrocefin hydrolysis, epi-absorbance fluorescence; 290,000 compounds, 0.89% hits;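 active means inhibition above the mean of all tested compounds plus 3 SD, cutoff set per screening run, cut at about 7.5% in these data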;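 further: red hydrolysis product quenches plate fluorescence so inhibitors raise well fluorescence; 0% = enzyme with DMSO and 100% = DMSO without enzyme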
PAFAH1B2 inh = PAFAH1B2 enzyme inhibitors, primary screen, biochemical, fluorescence polarization, human | Platelet-activating factor acetylhydrolase IB subunit alpha2 (Homo sapiens), P68402 | recombinant PAFAH1B2, FP-rhodamine activity probe | inhibition, % at 3.39 µM | 340,000 compounds, 1.2% hits | AID 492953, 2010;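 active means inhibition above the mean of all tested compounds plus 3 SD, cut at about 24% in these data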;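 further: 0% = enzyme with DMSO and 100% = wells lacking PAFAH1B2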
pPAFAH FP inh = pPAFAH enzyme inhibitors, primary screen, biochemical, fluorescence polarization, human; recombinant pPAFAH, FP-rhodamine probe fluorescence polarization; inhibition, % at 3.39 µM; 330,000 compounds, 1.5% hits; AID 463082, 2010;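 active means inhibition above the mean inhibition across the screen plus 3 SD, cut at about 25% in these data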;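 further: inhibitors block binding of the rhodamine activity-based probe so polarization drops; 0% = enzyme with DMSO and 100% = wells lacking pPAFAH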
Target sequence (Q13093 whole entry, looked up): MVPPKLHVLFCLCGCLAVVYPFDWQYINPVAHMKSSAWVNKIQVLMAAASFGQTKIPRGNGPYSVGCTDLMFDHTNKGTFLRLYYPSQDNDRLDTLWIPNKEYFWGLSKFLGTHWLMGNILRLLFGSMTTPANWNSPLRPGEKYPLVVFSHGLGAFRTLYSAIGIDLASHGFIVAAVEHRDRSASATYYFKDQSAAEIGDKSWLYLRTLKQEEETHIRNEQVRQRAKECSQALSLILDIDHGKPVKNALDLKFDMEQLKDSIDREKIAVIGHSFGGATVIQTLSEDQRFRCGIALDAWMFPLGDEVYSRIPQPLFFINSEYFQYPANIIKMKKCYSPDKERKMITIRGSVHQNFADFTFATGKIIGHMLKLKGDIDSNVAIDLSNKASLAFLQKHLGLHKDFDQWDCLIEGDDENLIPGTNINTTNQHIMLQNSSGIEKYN
PAFAH2 FP inh = PAFAH2 enzyme inhibitors, primary screen, biochemical, fluorescence polarization, human | recombinant PAFAH2, FP-rhodamine activity probe | inhibition, % at 3.39 µM | 340,000 compounds, 0.99% hits;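 active means inhibition above the mean over all tested compounds plus 3 SD, cut at about 30% in these data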;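 further: inhibitors block probe labeling of enzyme so polarization drops; 0% = enzyme with DMSO and 100% = wells lacking PAFAH2 protein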
* = called active by the depositor; . = no result given. An excerpt weighted towards active compounds, which were near 3.6% of everything screened.

SMILES	IMP-1 inhibitor	PAFAH1B3 FP inh	VIM-2 inh	PAFAH1B2 inh	pPAFAH FP inh	PAFAH2 FP inh
Cc1cccn2c(=O)c(C(=O)NCCCN3CCCCC3C)c(O)nc12 (configuration not stated)	-2	5	9.5*	8	5	5
Cc1cc(=S)nc(-c2ccccn2)[nH]1	-1	0	11*	-1	-4	3
O=C(NC1CCCC1)c1cnn2c(C(F)(F)F)cc(-c3ccco3)nc12	-2	4	17*	4	4	5
Cc1ccc(NC(=O)COC(=O)Cc2cccs2)c(Br)c1	-1	8	0	4	23	3
O=C1N(Cc2ccccc2)c2ccccc2C12OCCO2	-4	10	-2	-2	25*	2
Cc1ccccc1NC(=O)Cc1nc(COC(=O)C(NC(=O)c2ccccc2C)C(C)C)cs1 (configuration not stated)	.	3	.	3	10	5
CCOC(=O)c1sc(NC(=O)Nc2ccccc2Cl)cc1C	-1	6	-1	2	14	-47
O=C(CN1CCN(S(=O)(=O)c2ccc(Br)cc2)CC1)N/N=C/c1ccncc1	-3	8	-1	29*	-7	-6
O=C(COC(=O)c1ccco1)Nc1ccc(N2CCOCC2)cc1	.	8	.	4	.	8
O=C(O)c1cc(NS(=O)(=O)c2ccc3ccccc3c2)ccc1O	-2	5	-2	48*	3	21
COc1ccc(CCNC(=O)COc2cccc(-n3cnnn3)c2)cc1	.	-2	.	-2	.	1
NC(=S)n1[nH]c(-c2ccc([N+](=O)[O-])cc2)c(N=Nc2ccc(O)cc2)c1=O	-6	11	-7	7	32*	11
O=C(NCCc1ccccc1)c1ccc(NC(=O)C2CCCC2)cc1	.	4	.	6	.	7
CCCc1cc(=O)oc2c(CNc3ccc(OCC)cc3)c(O)ccc12	5.8*	9	-3	0	11	11
COc1ccc(/C=C/C(=O)c2sc(-c3ccc(Cl)cc3)nc2C)cc1	-2	.	-2	.	.	.
CCc1c(C)nc2ncnn2c1NCCc1ccc(OC)cc1	-4	2	8.9*	3	3	1
COc1ccc(C(CNS(=O)(=O)c2cccc(F)c2)N2CCCC2)cc1 (configuration not stated)	.	5	.	4	1	-5
O=C(CCc1ccc(O)cc1)c1c(O)cc(O)cc1O	.	0	.	31*	5	-11
Cn1c(=O)c2nc3ccccc3nc2n(C)c1=O	-3	10	6	4	3	2
CC(=O)NC(=S)Nc1ccc(NC(=S)NC(=O)/C=C/c2ccco2)cc1	-2	-10	-3	-7	-3	-21
CCN(CC)CCCNc1ccc2ncn3c4ccc(O)cc4c(=O)c1c23	.	10	.	1	.	7
Cc1ccc(NC(=O)Cn2cncc2-c2ccc([N+](=O)[O-])cc2)cc1C	12*	1	-2	0	9	2
Cc1nc2ccccc2c2oc(C(=O)NCCN3CCCCC3C)cc12 (configuration not stated)	-3	-3	11*	5	4	12
Cc1cccc(N2C(=O)c3cccc4c(N5CCCCC5)c([N+](=O)[O-])cc(c34)C2=O)c1C	-4	9	0	2	3	-4
O=C(NNS(=O)(=O)c1ccc(F)cc1)c1cc(Cl)ccc1O	-5	9	-3	26*	.	8
SMILES	IMP-1 inhibitor	PAFAH1B3 FP inh	VIM-2 inh	PAFAH1B2 inh	pPAFAH FP inh	PAFAH2 FP inh
c1cn2cc(CSC3CCCCC3)nc2s1	-3	10	9.1*	5	2	-6
COc1ccc(-c2cc(C(F)(F)F)nc(S(C)(=O)=O)n2)cc1	-4	0	0	-5	29*	-2
Cc1ccc(S(=O)(=O)N2CCC(C(=O)N[C@@H](Cc3ccccc3)C(=O)O)CC2)cc1	-1	4	-2	22	3	-1
c1cnc(SCCOc2cccc3ccccc23)nc1	4.8*	-3	-1	5	5	-4
CCCCn1c(N)c(N(CCOC)C(=O)C2CCN(C(=O)c3ccc(F)cc3)CC2)c(=O)[nH]c1=O	.	3	.	0	-2	4
Cc1ccc(N2C(=O)C3C4CCC(O4)C3C2=O)c(OC(F)F)c1 (configuration not stated)	.	10	.	-5	4	1
COc1ccc(-c2nnc3ccc(SC)nn23)cc1	-4	4	8.2*	3	4	0
CCOc1ccc2nc(SCC(=O)NC(=O)NCc3ccco3)sc2c1	1	6	1	-20	26*	-5
Cc1nc2ccccc2c2oc(C(=O)N3CCC(N4CCCCC4)CC3)cc12	0	4	60*	1	-3	-2
O=C(NN1C(=O)c2cc(Br)ccc2NC1c1cc(Br)cc(Br)c1O)c1ccncc1 (configuration not stated)	-3	13	-1	-2	30*	23
COc1ccc(NC(=O)COC(=O)Cc2ccsc2)c(OC)c1	.	9	.	-2	30*	7
CCN(CC)C(=O)[C@H]1C[C@H](CC(=O)NCC23CC4CC(CC(C4)C2)C3)C(=O)N2CCc3c([nH]c4cc(-c5ccco5)ccc34)[C@]12C	.	6	.	3	-1	-3
Cc1cc(C)c2c(=N)c3ccccc3n(CCCCCCCCn3c4ccccc4c(=N)c4c(C)cc(C)nc43)c2n1	.	-7	.	2	.	4
O=C(/C=C/c1cccs1)c1ccco1	.	4	.	-4	.	10
COc1ccc(C(=O)CSC2=C(C#N)C3(CCCCC3)C(C#N)=C(N)N2)cc1	0	5	0	27*	5	0
CCCn1c(N)c(N(CCOC)C(=O)COC(=O)CSc2cc(C)c3ccccc3n2)c(=O)[nH]c1=O	.	-2	.	2	5	5
O=C1CCCc2c1cc(-c1ccccc1)n2-c1ccccc1	-1	10	-3	25*	5	3
Cc1ccc(C(=O)NNS(=O)(=O)c2ccc(F)cc2)cc1	0	6	0	1	-1	3
O=C(CN1C(=O)C2CCCCC2C1=O)Nc1cc([N+](=O)[O-])ccc1F (configuration not stated)	.	6	.	8	3	-7
CC1CCCCC1NS(=O)(=O)c1ccc(S(=O)(=O)N2CCCC2)cc1 (configuration not stated)	-3	3	-4	14	26*	2

Screening results: PubChem, The Scripps Research Institute Molecular Screening Center
